# Screens: PubChem BioAssay, Sanford-Burnham Center for Chemical Genomics
# Compounds with a hit are over-represented: about 1.5% of the library has one in this group of screens.
# FLuc inh counter: counter-screen for luciferase assay inhibitors: firefly luciferase inhibition | inhibition, % at 10 µM | ATPLite firefly luciferase biochemical luminescence, 10 min | 1.5% of 200,000 active;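 active = inhibition above about 50% when tested at 10 µM, limit read from the data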
# Target sequence (P08659 whole entry, looked up): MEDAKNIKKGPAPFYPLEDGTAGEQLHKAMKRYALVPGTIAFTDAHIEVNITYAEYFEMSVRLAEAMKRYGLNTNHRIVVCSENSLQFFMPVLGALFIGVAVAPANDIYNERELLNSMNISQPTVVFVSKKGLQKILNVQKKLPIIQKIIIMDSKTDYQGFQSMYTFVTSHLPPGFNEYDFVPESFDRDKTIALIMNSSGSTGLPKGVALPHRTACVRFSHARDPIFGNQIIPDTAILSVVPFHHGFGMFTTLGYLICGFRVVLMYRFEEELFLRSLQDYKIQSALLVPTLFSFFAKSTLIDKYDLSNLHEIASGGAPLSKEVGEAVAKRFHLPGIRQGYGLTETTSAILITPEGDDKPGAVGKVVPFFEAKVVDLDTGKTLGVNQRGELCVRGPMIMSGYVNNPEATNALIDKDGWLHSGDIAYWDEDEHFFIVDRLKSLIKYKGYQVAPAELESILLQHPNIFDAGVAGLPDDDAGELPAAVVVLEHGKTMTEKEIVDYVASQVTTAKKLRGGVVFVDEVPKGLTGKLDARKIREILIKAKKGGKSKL
# TRAIL sens C8: sensitizes caspase-8 expressing cells to TRAIL; NB7+C8 cells + TRAIL, ATPlite viability luminescence; inhibition (viability loss, TRAIL sensitization), % at 10 µM; 1% of 360,000 active;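 active = compounds causing at least 50% loss of cell viability in the single-dose screen, relative to plate controls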
# PPC-1+TRAIL kill: PPC-1 cancer cell killing with TRAIL present; PPC-1 cells + TRAIL, ATPLite viability luminescence; cell killing (% activity), % at 4 µM or 5 µM; 0.41% of 220,000 active; AID 1443;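 active = cell killing above 50% in the first pass at 4 µM, then a duplicate retest at 5 µM averaging 50% or more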;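 also: plate controls were cells with TRAIL plus DMSO for no effect and medium-only wells lacking cells for full effect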
# FLuc act counter: affects firefly luciferase, flagging false hits in luciferase stimulation screens. AID 1027. P08659. ATPlite luciferase biochemical, luminescence, 10 min; 0 = ATP-free wells, 1 = DMSO control. 200,000 tested, under 10 active. activation factor at 10 µM;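 active = luciferase activation factor, scaled between plate controls, of at least 2 with compound at 10 µM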
#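 Assay system: Luciferase/luciferin detection reagent, cell-free biochemical luciferase assay / Read-out: luciferase activation / Benchmarks: No-ATP low control, compound-free enzyme-plus-ATP high control / Medium: PBS buffer for ATP / Detection: luminescence measurement of luciferase light output / Schedule: 10 min at ambient temperature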
# * marks the source's active call; other numbers are inactive results; nt = no result shown.
SMILES,FLuc inh counter,TRAIL sens C8,PPC-1+TRAIL kill,FLuc act counter
Nc1ccn([C@@H]2O[C@H](CO)[C@@H](O)[C@@H]2O)c(=O)n1,-3.2,-3.4,17.6,1
CCOC(=O)c1sc(NC(=O)c2ccc(OC)cc2)nc1C,10.1,8.9,6.1,0.9
Cn1cccc1C(=O)OCC(=O)NCc1cccs1,nt,-2.2,nt,nt
CCN1CCN(C(=O)c2ccc(-c3nc4ccccc4s3)s2)CC1,34.2,24.4,9.7,0.7
COc1cccc(C(C)NC(=O)Cc2cccs2)c1 (configuration not stated),nt,17.2,nt,nt
N#C/C(=C\c1ccccc1)C(=O)N(c1ccccn1)C1CCCCC1,-3.6,-13.1,59.1*,1
CCOc1ccc(Cl)cc1S(=O)(=O)N1CCC(C(=O)NCc2cccnc2)CC1,nt,4.7,nt,nt
COc1ccc(C(=O)Nc2ccccc2C(=O)NCc2cccnc2)cc1OC,nt,-1.3,nt,nt
Clc1ccc(-c2csc(=Nc3cccnc3)n2CCCn2ccnc2)cc1Cl,-3.3,1.7,16.6,1
O=C(N/N=C/c1cccc(O)c1)c1ccc2c(c1)OCCO2,nt,88.9*,nt,nt
CC(O)CC(=O)OC[C@]12CC[C@H]3[C@@](C)(CC[C@H]4C(C)(C)CCC[C@]34C)[C@@H]1CC(C1=CC(=O)OC1O)O2 (some centres not stated),nt,86.2*,nt,nt
CSc1ccccc1NC(=O)CN(C)CC(=O)Nc1c(F)cccc1F,-5.1,2.7,8.5,1.1
O=[N+]([O-])c1ccc(C[n+]2cccc3c4ccccc4ccc32)cc1,-3.6,30.6,13.4,1
CCS(=O)(=O)n1nc(-c2ccccc2)cc1N,-0.5,8.3,2.9,1
COc1cccc(/C=C/C(=O)c2ccc3c(c2)OCCO3)c1OC,nt,71.2*,nt,nt
COc1cc(/C=C/C(=O)O[C@H]2[C@H](O[C@@H]3O[C@@H](C)[C@H](O)[C@@H](O)[C@H]3O)[C@@H](O)[C@H](OCCc3ccc(O)c(OC)c3)O[C@@H]2CO)ccc1O,nt,-12.2,nt,nt
O=C(Nc1ccc(O)cc1)c1ccc2c(c1)C(=O)N(Cc1ccccc1)C2=O,nt,63.4*,nt,nt
COc1ccc2nc(Nc3ccccc3)sc2c1,77.2*,52.4*,49.2,0.2
Cc1cc(C(=O)CSc2nc3ccccc3[nH]2)c(C)n1CC1CCCO1 (configuration not stated),47.6,76.3*,7.1,0.5
CCc1cc2c(CN3CCN(CCO)CC3)cc(=O)oc2cc1O,0.3,-18.1,52.0*,1
CCc1ccc(NC(=O)c2nc(S(=O)(=O)Cc3ccccc3)ncc2Cl)cc1,nt,96.0*,nt,nt
CC(NC(=O)CCl)c1ccc(Cl)c(Cl)c1 (configuration not stated),-1.8,61.3*,11.9,1
Cc1cc(Br)ccc1OCCCCNCCO,-2.6,52.7*,-4.2,1
Cc1ccc(C(=O)Nc2cccc(C(=O)O)c2)cc1,62.1*,nt,38.3,0.4
Cn1c(N=NC(=O)c2ccccc2)c(O)c2ccccc21,86.3*,60.4*,44.4,0.1
SMILES,FLuc inh counter,TRAIL sens C8,PPC-1+TRAIL kill,FLuc act counter
COc1ccc(/C=N/Nc2ccc([N+](=O)[O-])cc2)cc1O,nt,20.2,nt,nt
COC(=O)c1c(C)nn(-c2ccc(F)c(Cl)c2)c1-c1cc(C)on1,nt,8.6,12.2,nt
Cc1cccc(CC(=O)Nc2cc(C)c3c(=O)oc4ccccc4c3n2)c1,-4.8,52.1*,14.6,1
O=C(C=C1SCCS1)/C=C/c1ccco1,69.9*,33.7,3.9,0.3
CN(C(=O)C1CC1)C1CCS(=O)(=O)C1 (configuration not stated),nt,2.9,nt,nt
Cn1c2ccccc2c(=O)c2cc(C#CC3(O)CCCCC3)ccc21,nt,92.2*,nt,nt
c1ccc2c(Nc3nnc(-c4ccncc4)s3)cccc2c1,52.5*,29.7,18.3,0.5
CCN1CCN(c2ccc(S(=O)(=O)N3CCCCC3)cc2NC(=O)c2ccc([N+](=O)[O-])s2)CC1,nt,53.1*,nt,nt
O=C(O)c1cccc(NC(=O)c2ccccc2)c1,nt,-1.6,nt,nt
COc1ccc(CN=Cc2c(O)[nH]c3ccccc23)cc1,-3.9,0.4,-5.3,1
O=c1cc(-c2ccccc2)nc2nc(CCc3ccccc3)[nH]n12,3.6,-2.3,2.4,1
CCc1nc(SCc2cc(Cl)ccc2OC)n[nH]1,-6.4,0.3,11.3,1.1
COc1ccccc1OCCNC(=O)c1ccc2c(c1)OCCO2,nt,51.7*,nt,nt
COc1ccc(-n2nc3cc(N)c(Br)cc3n2)cc1,nt,17.6,nt,nt
COc1ccc(-c2ccc(NC(=O)c3ccco3)cc2)nn1,nt,83.4*,nt,nt
CCN1/C(=C/c2cccc[n+]2C)Sc2ccc(OC)cc21,nt,54.0*,nt,nt
Cc1ccc2nc(CSc3nc(C)ccc3C#N)[nH]c2c1,64.6*,46.1,33.0,0.4
CN(C)c1ccc(NC(=O)/C=C/c2ccccc2Cl)cc1,63.9*,28.7,25.2,0.4
CCN(C[C@H]1N[C@@](C)(C(=O)OC)[C@H]2C(=O)N(C)C(=O)[C@@H]12)S(=O)(=O)c1ccc(OC)cc1,nt,1.7,nt,nt
CN(C)c1ccc(NC(=O)c2cccc(C(=O)Nc3ccc(N(C)C)cc3)n2)cc1,55.6*,52.5*,34.5,0.4
COc1ccc(C(=O)c2c(C(F)(F)F)oc3c2C(=O)c2ccccc2C3=O)cc1OC,3.8,94.6*,40.4,1
COc1ccc(NC(=O)c2ccc(C)cc2)cc1,nt,68.0*,nt,nt
COc1cccc(C=Nc2ccc(N3CCOCC3)cc2)c1O,nt,5.0,nt,nt
COc1ccc(NC(=O)c2cc(C)nc3ccccc23)cc1S(=O)(=O)N1CCOCC1,nt,-0.4,nt,nt
Nc1c(N(CCC2=CCCCC2)C(=O)COc2ccc(F)cc2)c(=O)[nH]c(=O)n1Cc1ccccc1,nt,72.5*,nt,nt
O=c1[nH]c(=O)n(CCCc2ccccc2)cc1-c1ccccc1,nt,-15.3,nt,nt
O=C1C(=Cc2cccs2)C(=O)c2ccccc21,53.4*,1.2,-1.4,0.5
O=C(NC1CC1)C1CCN(c2nc3ccccc3s2)CC1,nt,14.3,nt,nt
Cc1cccc(C)c1NC(=O)CNC(=O)CCCc1c[nH]c2ccccc12,nt,10.2,nt,nt
c1ccc(CSc2nnc(-c3cccnc3)o2)cc1,2.1,6.1,12.1,1
